The test system of assay [1] is Staphylococcus aureus. Nature of the assay: Antibacterial activity against Staphylococcus aureus ATCC 23235 incubated for 48 hrs by spectrophotometric analysis. Format: functional.
Assay [2] deals with Streptococcus mutans. Kind of assay: Antibacterial activity against Streptococcus mutans ATCC 25175 incubated for 48 hrs by spectrophotometric analysis. It counts as functional.
Assay [3] concerns Treponema denticola. Nature of the assay: Antibacterial activity against Treponema denticola ATCC 35405 incubated for 48 hrs by spectrophotometric analysis. It counts as functional. The gist of the method:
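Broth microdilution MIC: fractions tested at 20–200 μg/mL and pure compounds at 10–200 μg/mL, each with 0.5 × 10^5 CFU/mL inoculum. S. aureus and S. mutans grew aerobically in BHI at 37 °C for 24 h. T. denticola grew anaerobically in BHI at 37 °C for 48 h. Read by A600. MIC is the lowest concentration inhibiting visible growth. Blank and DMSO vehicle controls were included; triplicate.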

The test system of assay [4] is Streptococcus mutans. Nature of the assay: Antibacterial activity against Streptococcus mutans ATCC 25175 assessed as inhibition of efflux pump by measuring […] in accumulation of ethidium bromide at 0.6 ug/ml and measured after 60 mins by fluorescence assay. Format: functional, organism-based. As to conditions: dose 0.6 µg/ml. In a few lines:
(§1)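 EtBr accumulation in S. mutans grown overnight in BHI at 37 °C. Cells were washed twice and resuspended in PBS at OD600 0.6 with 0.4% glucose and 2 μg/mL EtBr (final). Psiadin was tested at 25 and 50 μg/mL, chlorhexidine at 0.6 μg/mL, and psiadin combined with chlorhexidine. DMSO and MeOH (0.5% each) served as negative controls. Fluorescence (ex 525/em 605 nm) was read every 60 s for 60 min at 37 °C.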

In assay [5] the test system is Staphylococcus aureus. Kind of assay: Antibacterial activity against Staphylococcus aureus ATCC 23235 incubated for 48 hrs by checkerboard assay. Format: functional. In a few lines:
(§2)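 Checkerboard: psiadin at 0, 25, 50, 100, 200 μg/mL crossed with chlorhexidine at 5, 2.5, 1.25, 0.6, 0.3, 0 μg/mL. Broth microdilution MIC was read as the lowest concentration with no visible growth (A600). L. plantarum grew in MRS and T. denticola in BHI, both anaerobic at 37 °C. S. aureus and S. mutans grew in aerobic BHI at 37 °C. FIC index calculated from combination versus single-agent MICs.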

Assay [6] deals with Streptococcus mutans. Kind of assay: Antibacterial activity against Streptococcus mutans ATCC 25175 incubated for 48 hrs by checkerboard assay. It counts as functional. In a few lines: as §2
Assay [7] concerns Lactiplantibacillus plantarum. Nature of the assay: Antibacterial activity against Lactobacillus plantarum ATCC 8014 incubated for 48 hrs by checkerboard assay. Format: functional. The gist of the method: as §2
In assay [8] the test system is Treponema denticola. Nature of the assay: Antibacterial activity against Treponema denticola ATCC 35405 incubated for 48 hrs by checkerboard assay. It counts as functional. The gist of the method: as §2
For assay [9], the system named is Staphylococcus aureus. Nature of the assay: Potentiation of antimicrobial activity against Staphylococcus aureus ATCC 23235 assessed as chlorhexidine MIC at 25 ug/ml incubated for 48 hrs by checkerboard assay. It counts as functional. Particulars: dose 25 µg/ml. The gist of the method: as §2
For assay [10], the system named is Streptococcus mutans. Nature of the assay: Potentiation of antimicrobial activity against Streptococcus mutans ATCC 25175 assessed as chlorhexidine MIC at 25 ug/ml incubated for 48 hrs by checkerboard assay. It counts as functional. As to conditions: dose 25 µg/ml. In a few lines:
as §2

The test system of assay [11] is Lactiplantibacillus plantarum. Kind of assay: Potentiation of antimicrobial activity against Lactobacillus plantarum ATCC 8014 assessed as chlorhexidine MIC at 25 ug/ml incubated for 48 hrs by checkerboard assay. Format: functional. Particulars: dose 25 µg/ml. In a few lines:
as §2

Assay [12] relates to Treponema denticola. Kind of assay: Potentiation of antimicrobial activity against Treponema denticola ATCC 35405 assessed as chlorhexidine MIC at 25 ug/ml incubated for 48 hrs by checkerboard assay. It counts as functional. Particulars: dose 25 µg/ml. The gist of the method:
as §2

Assay [13] deals with Staphylococcus aureus. Kind of assay: Potentiation of antimicrobial activity against Staphylococcus aureus ATCC 23235 assessed as chlorhexidine MIC at 50 ug/ml incubated for 48 hrs by checkerboard assay. It counts as functional. As to conditions: dose 50 µg/ml. The gist of the method:
as §2

In assay [14] the test system is Streptococcus mutans. Kind of assay: Potentiation of antimicrobial activity against Streptococcus mutans ATCC 25175 assessed as chlorhexidine MIC at 50 ug/ml incubated for 48 hrs by checkerboard assay. Particulars: dose 50 µg/ml. It counts as functional. The gist of the method:
as §2

In assay [15] the test system is Lactiplantibacillus plantarum. Nature of the assay: Potentiation of antimicrobial activity against Lactobacillus plantarum ATCC 8014 assessed as chlorhexidine MIC at 50 ug/ml incubated for 48 hrs by checkerboard assay. It counts as functional. As to conditions: dose 50 µg/ml. The gist of the method:
as §2

In assay [16] the test system is Treponema denticola. Nature of the assay: Potentiation of antimicrobial activity against Treponema denticola ATCC 35405 assessed as chlorhexidine MIC at 50 ug/ml incubated for 48 hrs by checkerboard assay. Format: functional. As to conditions: dose 50 µg/ml. The gist of the method:
as §2

Assay [17] concerns Staphylococcus aureus. Nature of the assay: Potentiation of antimicrobial activity against Staphylococcus aureus ATCC 23235 assessed as chlorhexidine MIC at 100 ug/ml incubated for 48 hrs by checkerboard assay. It counts as functional. As to conditions: dose 100 µg/ml. The gist of the method: as §2
Assay [18] relates to Streptococcus mutans. Nature of the assay: Potentiation of antimicrobial activity against Streptococcus mutans ATCC 25175 assessed as chlorhexidine MIC at 100 ug/ml incubated for 48 hrs by checkerboard assay. Particulars: dose 100 µg/ml. Format: functional. In a few lines:
as §2

Assay [19] relates to Lactiplantibacillus plantarum. Kind of assay: Potentiation of antimicrobial activity against Lactobacillus plantarum ATCC 8014 assessed as chlorhexidine MIC at 100 ug/ml incubated for 48 hrs by checkerboard assay. It counts as functional. As to conditions: dose 100 µg/ml. In a few lines: as §2
The test system of assay [20] is Treponema denticola. Nature of the assay: Potentiation of antimicrobial activity against Treponema denticola ATCC 35405 assessed as chlorhexidine MIC at 100 ug/ml incubated for 48 hrs by checkerboard assay. As to conditions: dose 100 µg/ml. Format: functional. In a few lines:
as §2

Assay [21] has as its system Staphylococcus aureus. Kind of assay: Potentiation of antimicrobial activity against Staphylococcus aureus ATCC 23235 assessed as chlorhexidine MIC at 200 ug/ml incubated for 48 hrs by checkerboard assay. It counts as functional. As to conditions: dose 200 µg/ml. In a few lines: as §2
For assay [22], the system named is Streptococcus mutans. Kind of assay: Potentiation of antimicrobial activity against Streptococcus mutans ATCC 25175 assessed as chlorhexidine MIC at 200 ug/ml incubated for 48 hrs by checkerboard assay. Format: functional. Particulars: dose 200 µg/ml. The gist of the method:
as §2

Assay [23] concerns Lactiplantibacillus plantarum. Kind of assay: Potentiation of antimicrobial activity against Lactobacillus plantarum ATCC 8014 assessed as chlorhexidine MIC at 200 ug/ml incubated for 48 hrs by checkerboard assay. Format: functional. Particulars: dose 200 µg/ml. In a few lines:
as §2

The subject of assay [24] is Treponema denticola. Kind of assay: Potentiation of antimicrobial activity against Treponema denticola ATCC 35405 assessed as chlorhexidine MIC at 200 ug/ml incubated for 48 hrs by checkerboard assay. It counts as functional. Particulars: dose 200 µg/ml. In a few lines: as §2
The subject of assay [25] is Staphylococcus aureus. Kind of assay: Synergistic antimicrobial activity against Staphylococcus aureus ATCC 23235 assessed as fractional inhibitory concentration at 50 ug/ml incubated for 48 hrs in presence of chlorhexidine by checkerboard assay. It counts as functional. As to conditions: dose 50 µg/ml. In a few lines: as §2
Assay [26] has as its system Staphylococcus aureus. Nature of the assay: Synergistic antimicrobial activity against Staphylococcus aureus ATCC 23235 assessed as fractional inhibitory concentration at 25 ug/ml incubated for 48 hrs in presence of chlorhexidine by checkerboard assay. As to conditions: dose 25 µg/ml. Format: functional. In a few lines:
as §2

The subject of assay [27] is Streptococcus mutans. Kind of assay: Antibacterial activity against Streptococcus mutans ATCC 25175 assessed as inhibition of efflux pump by measuring increase in accumulation of ethidium bromide at 25 to 50 ug/ml and measured after 60 mins by fluorescence assay. Format: functional, organism-based. Particulars: dose 25-50 µg/ml, DDE = dose-dependent effect. The gist of the method:
as §1

Assay [28] relates to Streptococcus mutans. Nature of the assay: Antibacterial activity against Streptococcus mutans ATCC 25175 assessed as inhibition of efflux pump by measuring increase in accumulation of ethidium bromide at 50 ug/ml and measured after 60 mins in presence of chlorhexidine by fluorescence assay. As to conditions: dose 50.0 µg/ml. It counts as functional, organism-based. The gist of the method:
as §1

Assay [29] concerns Streptococcus mutans. Kind of assay: Synergistic antimicrobial activity against Streptococcus mutans ATCC 25175 assessed as fractional inhibitory concentration incubated for 48 hrs in presence of chlorhexidine by checkerboard assay. As to conditions: time 24 hrs; in the assay text read “24 hrs” for “48 hrs”. It counts as functional. The gist of the method: as §2
The test system of assay [30] is Streptococcus mutans. Nature of the assay: Antibiofilm activity against Streptococcus mutans ATCC 25175 at 50 to 100 ug/ml measured after 24 hrs by crystal violet staining method. As to conditions: dose 50-100 µg/ml.

In brackets after ≈: the same amount, converted by molar mass. Activity calls are given as the source filed them. The rule behind the calls is not given here.

Take `COc1c(OC)c(O)c2c(=O)cc(-c3ccc(O)cc3)oc2c1OC` [XANTHOMICROL]: the results for the MIC in the assay with Staphylococcus aureus [1], in the assay on Streptococcus mutans [2] and in the assay with Treponema denticola [3] were greater than 250 µg/mL, 180 µg/mL (≈ 523 µM) and 200 µg/mL (≈ 581 µM), respectively.
Take `N=C(NCCCCCCNC(=N)NC(=N)Nc1ccc(Cl)cc1)NC(=N)Nc1ccc(Cl)cc1` [CHLORHEXIDINE]: the result with Streptococcus mutans [4] was Active. Moreover, the MIC was 2.5 µg/mL in the assay on Staphylococcus aureus [5], 1.25 µg/mL in the assay on Streptococcus mutans [6], 10 µg/mL in assay [7] and 2.2 µg/mL with Treponema denticola [8].
For the compound `C=C1C[C@]23CC[C@@H]4C(CO)(CO)CC(=O)C[C@@]4(C)[C@@H]2CC[C@H]1C3`, the MIC in the assay with Staphylococcus aureus [1] was found to be 125 µg/mL (≈ 393 µM); in the assay on Streptococcus mutans [2], 140 µg/mL (≈ 440 µM); in the assay with Treponema denticola [3], 100 µg/mL (≈ 314 µM); in the assay on Staphylococcus aureus [9] it was 1.25 µg/mL; in the assay with Streptococcus mutans [10], 1.25 µg/mL; in [11], 10 µg/mL. For the same compound, the MIC came to 2.5 µg/mL in the assay on Treponema denticola [12]; 1.25 µg/mL in the assay with Staphylococcus aureus [13]; 0.6 µg/mL in the assay with Streptococcus mutans [14]; 10 µg/mL in assay [15]; 2.5 µg/mL with Treponema denticola [16]; 0.6 µg/mL in the assay with Staphylococcus aureus [17]. Besides, the MIC in the assay with Streptococcus mutans [18] amounted to 0.6 µg/mL; in assay [19], 10 µg/mL; in the assay with Treponema denticola [20] it was 2.5 µg/mL; with Staphylococcus aureus [21], 0.3 µg/mL; in the assay with Streptococcus mutans [22], 0.3 µg/mL; in assay [23], 2.5 µg/mL. Besides, the MIC with Treponema denticola [24] turned out to be 1.25 µg/mL. Also, the FIC was determined as 0.9 in the assay with Staphylococcus aureus [25], 0.7 in the assay on Staphylococcus aureus [26] and 0.85 with Streptococcus mutans [29]. Further, the Activity result with Streptococcus mutans [27] is “Dde”. In addition, the result with Streptococcus mutans [28] and with Streptococcus mutans [30] was Active.

Source of the values: ChEMBL document CHEMBL5120908, “Diterpenoid Constituents of Psiadia punctulata and Evaluation of Their Antimicrobial Activity” (2022).
